Shown are actives, neighbours in structure and some others; about 8.9% of the full set was active somewhere.
MT stabilizer = stabilizes microtubules in HeLa cells; % tubulin-high responders, % at 10 µM; AID 2205; HeLa tubulin immunostaining HCS, 24 h; share of cells brighter than vehicle mean+2SD; hit rate 0.83% among 200,000;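 active means plate Z-score above 3 for both tubulin-high and condensed-nucleus cell shares, with cell loss under 80%, at 10 µM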;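 further: anti alpha tubulin signal scored within the nucleus-defined area of each cell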
Dynein transport = dynein cargo transport inhibition | 3617.4 mouse cells, GR-EGFP nuclear translocation imaging; test concentration mostly 20 µM; stimulated with dexamethasone, 1 µM; active compounds read low | AID 1381 | z-score, hits read low | hit rate 0.47% among 220,000;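 active means plate z-score of nuclear minus cytoplasmic receptor signal below a set negative limit, without overly bright fluorescence or cell loss, cut at about -3.5 in these data, passing the limit was not always enough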;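 further: z-score of nuclear minus cytoplasmic ring GR-EGFP intensity difference per well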
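Also added – dexamethasone, 1.0 µM final · Buffer or medium – tet-free, stripped-serum medium · Schedule – induction 48 h, compound 1 h, agonist 30 min · Detection – formaldehyde fixation, Hoechst nuclear stain, 10x automated fluorescence imaging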
b-catenin transl = alters nuclear translocation of beta-catenin in HeLa cells | immunofluorescence imaging | nuclear translocation activity, % at 5 µM | hit rate 0.3% among 190,000 | AID 1665;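 active means nuclear translocation activity above 50% at 5 µM, with a well cell count of 50 or more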;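 further: per-cell ratio of nuclear to cytoplasmic median beta-catenin stain intensity; plate controls were DMSO negative control for no effect and GSK-3 inhibitor IX positive control for full effect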
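System: Human HeLa cells, endogenous beta-catenin | Compound dosing: 5 µM primary, 0.02–20 µM confirmation | Timing: 24 h compound exposure at 37°C, 5% CO2 | Measured by: Fluorescence imaging of beta-catenin antibody stain plus DAPI | Read-out basis: % activation of per-cell nuclear versus cytoplasmic median beta-catenin signal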
Lmaj promast = Leishmania major promastigote growth inhibition; Leishmania major promastigotes, resazurin fluorescence viability; AID 1063; hit rate 9% among 200,000; inhibition, % at 10 µM; in the data active means inhibition above about 50%;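 further: promastigotes grown with compound for 44 hours at 28 °C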
HSV augment = HSV replication enhancement; HSV replication augmentation in cells, fold increase; maximum fold increase; hit rate 0.005% among 220,000; in the data active means maximum fold increase above about 1.5; tested in PC3 cells
* marks the source's active call; other numbers are inactive results; i = inactive; nt = no result shown.

SMILES | MT stabilizer | Dynein transport | b-catenin transl | Lmaj promast | HSV augment
CCN(CC)C(=S)SCC(=O)c1ccc(F)cc1 | 2 | -0.27 | 0 | 78* | i
Cc1cc(C2=NNC(=NC3CC3)SC2)c(C)n1-c1ccccc1 | 5 | 0.68 | 1 | 18 | i
C=CCNc1nc(Cl)nc(Nc2ccc([N+](=O)[O-])cc2)n1 | 1 | -0.52 | -4 | -1 | i
Cc1cccc(C)c1OC(=O)CSc1nnc(-c2ccccc2O)o1 | 2 | -0.49 | 0 | 0 | i
O=C(Nc1ccc(NC(=O)C2CCCCC2)nc1)c1ccccn1 | 2 | -0.41 | 4 | 71* | i
CCCn1nnnc1NCc1c(Cl)cccc1Cl | 2 | -0.0062 | -4 | 7 | i
O=C(NC1CCCCC1)C(c1ccc2ncccc2c1)N(Cc1cccs1)C(=O)c1cccs1 (stereo not given) | 3 | 1.6 | nt | 49 | i
COc1ccc(C(=O)c2c(C(F)(F)F)oc3c2C(=O)c2ccccc2C3=O)cc1OC | 6 | 0.36 | nt | 100* | i
Cc1cccc(N(CC(=O)O)CC(=O)O)c1 | 4 | 0.24 | nt | 3 | i
CC1CCCN(CCCOc2ccc(Br)cc2Cl)C1 (stereo not given) | 4 | -0.7 | -1 | 89* | i
O=c1c2c(nc3cc(-c4ccccc4)[nH]n13)CCC2 | 9 | 0.021 | -2 | 3 | i
Cc1ccc2c(c1)C(c1ccncc1)=NNC(c1ccccc1)=N2 | 1 | 2 | 2 | 19 | i
CC(C)(C)C1CCC(=NNc2nc3ccccc3[nH]2)CC1 (stereo not given) | 6 | -0.38 | 1 | 85* | i
COc1ccc(-c2nnc(Nc3nc4c(OC)cccc4s3)o2)cc1 | 3 | 0.65 | -1 | 79* | nt
O=C(CSc1nnc(Cc2cccs2)n1Cc1ccco1)Nc1ccc(Br)cc1 | 6 | 1.2 | nt | 8 | i
O=S(=O)(NC1CCN(Cc2ccccc2)CC1)c1ccc(Cl)cc1 | nt | 0.67 | 8 | nt | i
O=C(c1nc2ccc(Cl)cn2c1CNCC[C@@H]1C[C@@H]2C=C[C@H]1C2)N1CCCCCCC1 | 4 | 2.7 | 1 | 70* | i
NCCCC[C@@H]1NC(=O)c2cc([N+](=O)[O-])cc(F)c2NCCCC[C@@H](C(N)=O)NC(=O)CNC1=O | 3 | -0.34 | nt | -5 | i
O=C(NCc1ccco1)c1ccc(Cn2cc([N+](=O)[O-])cn2)o1 | 2 | -1 | -6 | -4 | i
O=C(CN1CCCN(S(=O)(=O)c2ccc(Br)cc2)CC1)Nc1ccc2c(c1)OCO2 | 6 | 0.21 | 8 | 86* | i
COc1cccc(-n2c(SCC(=O)NCCc3ccccc3)nnc2-c2ccoc2C)c1 | 3 | -1 | -7 | 1 | i
Cc1ccc(OCCOCCNC(C)C)c(Br)c1 | 1 | -1.1 | 0 | 90* | i
O=[N+]([O-])c1cccc(-n2nnnc2CNCc2ccccc2)c1 | nt | -0.22 | 0 | nt | i
O=C(CCl)Nc1cc(S(=O)(=O)N2CCCCCC2)ccc1Cl | 4 | -2.7 | 15 | 99* | i
O=C(Nc1ccc(Cl)cn1)c1ccccc1F | 17 | -1 | 3 | -4 | i
SMILES | MT stabilizer | Dynein transport | b-catenin transl | Lmaj promast | HSV augment
O=C(CSc1nc2ncc(Br)cc2[nH]1)c1cccc([N+](=O)[O-])c1 | 6 | -1.9 | -2 | 54* | i
COc1ccccc1NC(=O)c1nn(-c2cccc(C(F)(F)F)c2)ccc1=O | 2 | -0.32 | 0 | 0 | i
COc1ccc2c(c1)c(=O)c(C(=O)c1ccccc1)cn2Cc1ccccc1 | 17* | 2.1 | -1 | 49 | nt
COC1(OC)C(/C=C/c2ccc(Cl)cc2)C(C#N)(C#N)C1(OC)OC (stereo not given) | 5 | -0.95 | nt | 85* | i
O=C(CN1CCN(C2CCCCC2)CC1)Nc1ccc(Br)cc1 | 6 | 1 | -3 | 88* | i
CSc1nc(N2CCN(c3ccccc3)CC2)cc(N2CCN(c3ccccc3)CC2)n1 | 1 | 0.18 | -2 | 21 | nt
O=C(c1ccc(S(=O)(=O)N2CCCCC2)cc1)N1CCc2ccccc2C1 | 3 | -0.067 | 0 | -2 | i
Cc1ccc(SCCNC(=O)c2ccc(C)c(S(=O)(=O)Nc3ccccc3C)c2)cc1 | 2 | -0.46 | 2 | 99* | i
CCOC(=O)Cc1csc(NC(=O)CSc2nnc(-c3ccncc3)o2)n1 | 4 | -0.83 | 0 | 51* | i
CCOCCCNC(=O)c1c[nH]c2ccc(C)cc2c1=O | 4 | -0.013 | -1 | -3 | i
CC1=C/C(=N\OC(=O)/C=C/c2ccccc2)C(C)=CC1=O | 2 | -0.46 | 0 | 100* | i
Cc1ccc(-c2nc3ncccc3o2)cc1NC(=O)c1ccco1 | 3 | 0.44 | nt | 99* | i
CSCCc1nc(SCC(=O)Nc2nnc(C)s2)[nH]c1C | 2 | -0.41 | -1 | -8 | i
CCOC(=O)COc1ccccc1/C=C\[N+](=O)[O-] | 2 | -3.6* | 1 | 100* | i
COc1ccc(C(=O)C2CCCN(Cc3cnc(N4CCCC4)s3)C2)cc1OC (stereo not given) | 2 | 0.14 | 2 | 72* | i
CCn1c(SCC(=O)Nc2ccc3c(c2)c2ccccc2n3CC)nnc1-c1cnccn1 | 5 | -1.2 | -3 | 99* | i
CCCc1cc(C(=O)Nc2sc(C)c(C)c2C(=O)OCC)no1 | 5 | 1.5 | 0 | -5 | i
CCOc1ccc(NC(=O)c2ccc(CC)s2)c([N+](=O)[O-])c1 | 2 | -0.16 | 0 | -4 | i
N=c1n(CCN2CCOCC2)c2ccccc2n1CC(O)COc1ccccc1 (stereo not given) | 5 | 0.51 | -4 | 14 | i
Cc1ccc(-c2nn(-c3ccccc3)cc2C=C2C(=O)CC(C)(C)CC2=O)cc1 | 3 | -0.44 | -4 | 96* | i
O=C(c1ccccc1F)N(Cc1ccc2c(c1)OCO2)Cc1cc2cc3c(cc2n2nnnc12)OCO3 | 3 | 1.7 | -1 | 87* | i
CCc1ccc(OCC(=O)N/N=C(\C)c2ccccc2OC(F)F)cc1 | 4 | -0.33 | -2 | -4 | i
O=C(Nc1nc2nccc(-c3ccccc3)n2n1)C(Cl)(Cl)Cl | 1 | -0.25 | -1 | 53* | i
COc1ccc(C(=S)N2CCCC2)cc1C | 2 | 0.15 | -3 | -2 | i
Cc1ccc(C)c(N2CCN(C(=O)Nc3ccc4c(c3)N(C)C(=O)CS4)CC2)c1 | 3 | -0.04 | 0 | 50* | i
O=C1C2C3C=CC(C3)C2C(=O)N1c1ccc(N2CCN(c3ccccn3)CC2)c([N+](=O)[O-])c1 (stereo not given) | 3 | -0.49 | 4 | 76* | nt
Cc1cc(C)nc(NS(=O)(=O)c2ccc(N=Cc3c(C)[nH]n(-c4ccccc4)c3=O)cc2)n1 | 3 | -0.44 | 3 | -2 | i
O=C(CCCN1C(=O)/C(=C/c2ccccc2Cl)SC1=S)NNC(=O)c1ccccc1Cl | 4 | -1.1 | -2 | 67* | i
COCCn1c(SCC(=O)Nc2cc(C(C)(C)C)nn2-c2ccccc2)nnc1-c1ccncc1 | 4 | -1.1 | 1 | -3 | i

Screening data: PubChem BioAssay, several laboratories
